The source made the active and inactive calls. The rule behind the calls is not given here.
Columns and labels:
Schistosoma japonicum [1] = experiment: Antischistosomal activity against juvenile stage of Schistosoma japonicum at 32 uM after 72 hrs by microscopy
Schistosoma japonicum [2] = experiment: Antischistosomal activity against adult stage of Schistosoma japonicum infected in ICR mouse assessed as reduction of parasite burden at 400 mg/kg, po administered as single dose measured after 14 days; type: functional; parameters: scale not given: the % may be the effect or the level left
In short: (§1)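 Mice with adult S. japonicum infection got one oral dose (200 or 400 mg/kg) as an ultrasound-aided corn oil suspension; one group got an HP-β-CD complex solution instead. Untreated infected mice served as controls, 5–6 per group. Worm counts (mean, SD) gave percent worm burden reduction against control.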

Schistosoma japonicum [3] = experiment: Antischistosomal activity against juvenile stage of Schistosoma japonicum infected in ICR mouse assessed as reduction of parasite burden at 400 mg/kg, po administered as single dose measured after 14 days; type: functional; parameters: scale not given: the % may be the effect or the level left
Schistosoma japonicum [4] = experiment: Antischistosomal activity against juvenile stage of Schistosoma japonicum after 72 hrs by microscopy; type: functional, organism-based
In short: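 Juvenile S. japonicum were screened at 32 µM for 72 h. Compounds that killed worms were then tested three times in 2-fold serial dilutions from 32 to 2 µM, each incubated 72 h, and IC50 was calculated.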

Schistosoma japonicum [5] = experiment: Antischistosomal activity against adult stage of Schistosoma japonicum after 72 hrs by microscopy; type: functional, organism-based
Schistosoma mansoni = experiment: Antischistosomal activity against Schistosoma mansoni infected in mouse assessed as reduction of parasite burden at 400 mg/kg, po administered as single dose; type: functional; parameters: scale not given: the % may be the effect or the level left
Schistosoma japonicum [6] = experiment: Antischistosomal activity against juvenile stage of Schistosoma japonicum infected in ICR mouse assessed as reduction of parasite burden at 200 mg/kg, po administered as single dose measured after 14 days; type: functional; parameters: scale not given: the % may be the effect or the level left
Schistosoma japonicum [7] = experiment: Antischistosomal activity against adult stage of Schistosoma japonicum infected in ICR mouse assessed as reduction of parasite burden at 200 mg/kg, po administered as single dose measured after 14 days; type: functional; parameters: scale not given: the % may be the effect or the level left
In short: as §1

| IC50 (Schistosoma japonicum [4]) | Compound | Activity (Schistosoma japonicum [1]) | other results |
| --- | --- | --- | --- |
| – | Cc1ccc(NC(=O)Nc2ccc(Cl)c(Cl)c2)cc1 | inactive | – |
| – | COc1cccc(NC(=O)Nc2ccc(Cl)c(Cl)c2)c1 | inactive | – |
| – | O=C(C1CCCCC1)N1CC(=O)N2CCc3ccccc3C2C1 (stereo not drawn) [PRAZIQUANTEL] | – | Activity (Schistosoma japonicum [2]): 90.7% |
| – | COc1ccc(NC(=O)Nc2ccc(Cl)c(Cl)c2)cc1 | inactive | – |
| 9.6 µM | O=C(Nc1ccc(Cl)c(Cl)c1)Nc1ccc(N2CCOCC2)c(C(F)(F)F)c1 | – | Activity (Schistosoma japonicum [3]): 18.8%; IC50 (Schistosoma japonicum [5]): 8.4 µM; Activity (Schistosoma japonicum [2]): 3.4% |
| – | Clc1nc(Nc2ccc(Cl)c(Cl)c2)nc(Nc2ccc(Cl)c(Cl)c2)n1 | inactive | – |
| – | C[C@H]1[C@H](OC(=O)CCC(=O)O)O[C@@H]2O[C@@]3(C)CC[C@H]4[C@H](C)CC[C@@H]1[C@@]24OO3 [ARTESUNATE] | – | Activity (Schistosoma japonicum [3]): 72.4% |
| – | CCCCNC(=O)Nc1ccc(Cl)c(Cl)c1 | inactive | – |
| 10.1 µM | O=C(Nc1cccc(Cl)c1)Nc1ccc(Cl)c(Cl)c1 | – | – |
| – | O=C(Nc1cccnc1)Nc1cccnc1 | inactive | – |
| 22.6 µM | O=C(Nc1ccc(N2CCOCC2)c(C(F)(F)F)c1)Nc1ccc(N2CCOCC2)c(C(F)(F)F)c1 | – | – |
| – | O=C(Nc1ccccn1)Nc1ccccn1 | inactive | – |
| 11.3 µM | O=C(Nc1ccc(Cl)c(Cl)c1)Nc1cnc(Cl)c(Cl)c1 | – | – |
| – | O=C(Nc1cccnc1)Nc1ccc(Cl)c(Cl)c1 | inactive | – |
| 22.6 µM | O=S(=O)(Nc1ccc(Cl)c(Cl)c1)Nc1ccc(Cl)c(Cl)c1 | Active | – |
| – | O=C(Nc1ccc(Cl)c(Cl)c1)NN1CCN(c2ccccc2)CC1 | inactive | – |
| 4.7 µM | O=C(Nc1ccc(F)c(F)c1)Nc1ccc(Cl)c(Cl)c1 | – | Activity (Schistosoma japonicum [3]): 27.8%; IC50 (Schistosoma japonicum [5]): 2.2 µM; Activity (Schistosoma japonicum [2]): 0% |
| 12.8 µM | O=C(Nc1ccc(Cl)c(Cl)c1)Nc1cccc2ccccc12 | – | – |
| – | O=C(Nc1ccc(Cl)c(Cl)c1)NC12CC3CC(CC(C3)C1)C2 | inactive | – |
| – | Clc1ccc(Nc2cc(Nc3ccc(Cl)c(Cl)c3)ncn2)cc1Cl | inactive | – |

| IC50 (Schistosoma japonicum [4]) | Compound | Activity (Schistosoma japonicum [1]) | other results |
| --- | --- | --- | --- |
| – | O=C1N(c2ccc(Cl)c(Cl)c2)CCN1c1ccc(Cl)c(C(F)(F)F)c1 | inactive | – |
| 4.4 µM | O=C(Nc1ccc(Cl)c(Cl)c1)Nc1ccc(Cl)c(Cl)c1 | – | Activity (Schistosoma japonicum [3]): 32.2%; IC50 (Schistosoma japonicum [5]): 2.2 µM; Activity (Schistosoma japonicum [2]): 9.3%; Activity (Schistosoma mansoni): 52.5% |
| 22.6 µM | O=C(Nc1ccc(Cl)c(Cl)c1)Nc1cccc2cnccc12 | – | – |
| – | Nc1ccc(NC(=O)Nc2ccc(Cl)c(Cl)c2)cc1 | inactive | – |
| 2.5 µM | O=C(Nc1ccc(Cl)c(Cl)c1)Nc1ccc(Cl)c(C(F)(F)F)c1 | – | IC50 (Schistosoma japonicum [5]): 1.5 µM; Activity (Schistosoma japonicum [6]): 11.6%; Activity (Schistosoma japonicum [7]): 26.6% |
| – | O=C1C(=O)N(c2ccc(Cl)c(C(F)(F)F)c2)C(=O)N1c1ccc(Cl)c(Cl)c1 | inactive | – |
| – | O=C1N(c2ccc(Cl)c(Cl)c2)C(O)C(O)N1c1ccc(Cl)c(C(F)(F)F)c1 (stereo not drawn) | inactive | – |
| – | COc1ccccc1NC(=O)Nc1ccc(Cl)c(Cl)c1 | inactive | – |
| 12.7 µM | Cc1ccc(NC(=O)Nc2ccc(Cl)c(Cl)c2)cc1Cl | – | – |
| – | O=C(Nc1ccc(Cl)c(Cl)c1)Nc1ccccc1F | inactive | – |
| – | S=C(Nc1ccc(Cl)c(Cl)c1)Nc1ccc(Cl)c(Cl)c1 | inactive | – |
| 2.8 µM | O=C(Nc1ccc(Cl)c(C(F)(F)F)c1)Nc1ccc(Cl)c(C(F)(F)F)c1 | – | IC50 (Schistosoma japonicum [5]): 2.2 µM; Activity (Schistosoma japonicum [6]): 33.4%; Activity (Schistosoma japonicum [7]): 32.6% |
| 4.3 µM | N#Cc1cc(NC(=O)Nc2ccc(Cl)c(Cl)c2)ccc1F | – | Activity (Schistosoma japonicum [3]): 14.6%; IC50 (Schistosoma japonicum [5]): 2.2 µM; Activity (Schistosoma japonicum [2]): 11.4% |
| 7 µM | O=C(Nc1ccc(F)c(F)c1)Nc1ccc(F)c(F)c1 | – | Activity (Schistosoma japonicum [3]): 6.4%; IC50 (Schistosoma japonicum [5]): 5.1 µM; Activity (Schistosoma japonicum [2]): 2.3% |
| 22.6 µM | O=C(Nc1ccccc1S(=O)(=O)N1CCOCC1)Nc1ccccc1S(=O)(=O)N1CCOCC1 | – | – |
| – | O=C(Nc1ccc(Cl)c(Cl)c1)NC1CCCCC1 | inactive | – |
| – | O=C(Nc1cnc(Cl)c(Cl)c1)Nc1cnc(Cl)c(Cl)c1 | inactive | – |
| 19 µM | Clc1ccc(Nc2nc(Nc3ccc(Cl)c(Cl)c3)nc(N3CCOCC3)n2)cc1Cl | Active | – |
| – | O=C(Nc1ccc(Cl)c(Cl)c1)C(=O)Nc1ccc(Cl)c(Cl)c1 | inactive | – |

Source: ChEMBL document CHEMBL3769319, “Antischistosomal activity of N,N'-arylurea analogs against Schistosoma japonicum” (Bioorg Med Chem Lett, 2016)
